# TNF necrop inh – blocks TNF-alpha induced death of Jurkat FADD-/- cells; 0.068% of 220,000 active; Jurkat FADD-/- TNF necroptosis rescue, ATP luminescence, 24 h; 0 = TNF only, 100 = no-TNF cells; activation (protection from cell death), % at 10 µM;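 active means activation, meaning protection from cell death, of at least 50% relative to plate controls; inactive means activation below 50%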;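 further: necroptosis triggered by 40 ng/mL TNF-alpha added together with compound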
# STAT1 inh – reduces IFN-gamma driven STAT1 reporter signal. NIH 3T3 STAT1-luciferase reporter, luminescence. inhibition, % at 5.5 µM. 0.35% of 200,000 active. AID 920;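 active means inhibition above a set limit, the mean inhibition across all tested compounds plus 3 SD, cut at about 34% in these data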
# L929 necroptosis – L929 zVAD cell death inhibition; L929 zVAD necroptosis rescue, ATP luminescence, 24 h; with zVAD 60 µM; AID 1377; viability rescue, % at 10 µM; 0.38% of 220,000 active;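 active means activation, scaled between plate controls, above about 75%, limit read from the data; inactive means activation under that limit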
# STAT3 blocker – inhibitors of IL-6 induced STAT3 signaling | inhibition, % at 5.5 µM | 0.89% of 190,000 active | U3A cells, IL-6 STAT3-luciferase reporter, luminescence; host cell line lacks STAT1 | AID 862;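 active means inhibition above the mean inhibition across all screened compounds plus 3 SD, cut at about 44% in these data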
# STAT3 act – increases IL-6 driven STAT3 reporter signal; U3A cells, IL-6 STAT3-luciferase reporter, luminescence; 100% = signal with IL-6 EC80 alone; activation (% of control), % at 5.6 µM; 0.91% of 190,000 active;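 active means activation above the screen-wide mean of compound activation plus 3 SD, cut at about 130% in these data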
#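 system = STAT3-luciferase reporter U3A cells | reagent = IL-6 stimulus at 33 ng/mL final | timing = 1 h compound pre-exposure, 6 h IL-6 stimulation, 37 °C | measured by = luminescence | evaluation = % activation versus median of IL-6-stimulated wells | control set = IL-6-only wells as 100% reference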
# Hits are given with their value; 0 = inactive; - = not tested or not shown. Compounds with a hit are over-represented: about 2.1% of the library has one in this group of screens.
SMILES,TNF necrop inh,STAT1 inh,L929 necroptosis,STAT3 blocker,STAT3 act
O=C(O)/C=C/c1ccc(OCc2cccc(F)c2)cc1,0,0,0,0,0
CN(C)S(=O)(=O)c1ccc2nc(NC(=O)c3cccnc3)sc2c1,0,0,0,0,0
CCCc1nnc(NC(=O)CCC(=O)N2CCN(CCn3c(C)ccc3C)CC2)s1,0,0,0,0,0
Cc1ccccc1C(=O)Oc1cccc(Nc2ncnc3ccccc23)c1,0,0,0,67,0
CC(=O)Nc1ccc(Sc2ncccc2C(=O)Nc2cc(Cl)cc(Cl)c2)cn1,0,0,89.4,0,0
C#CC(=O)N(c1cc(OC)ccc1OC)C(C(=O)NC1CCCC1)c1cccs1 (centres undefined),0,74.7,0,114.4,0
Cn1nc(C(=O)OCc2ccc(F)cc2)c2ccccc2c1=O,0,0,0,0,0
Cc1ccccc1C(=O)Nc1nnc(-c2ccco2)s1,0,44.4,0,68.9,0
O=C(c1ccc(Cn2c(=O)[nH]c3ccccc3c2=O)cc1)N1CCN(c2ccccn2)CC1,0,0,0,0,0
Cc1ccc2c(c1)Cc1nc3ccccc3nc1-2,0,60.8,0,72.2,0
C/C(=N/O)c1ccc(Oc2cnccn2)cc1,0,0,0,0,0
CSc1ccccc1NC(=O)c1noc2c1CCC2,0,0,0,0,0
COC(C(=O)Nc1ccc(Cl)cc1C)c1ccccc1 (centres undefined),97,0,0,0,0
CC(C)CC(C(=O)N1CCc2ccccc2C1)N1C(=O)c2ccccc2C1=O (centres undefined),0,0,0,0,134.2
O=C1CC(c2ccc(F)cc2)Sc2ccccc2N1 (centres undefined),0,0,0,0,135
Cc1ccc(C)c(C(C)NC(=O)CC#N)c1 (centres undefined),0,0,0,0,0
CC1CN(CCCOc2ccc([N+](=O)[O-])cc2)CC(C)O1 (centres undefined),0,0,-,0,0
COc1ccc(CCN(C(=O)C(F)(F)F)C(C(=O)NC2CCCC2)c2cccs2)cc1 (centres undefined),0,0,0,0,0
Clc1ccc2c(NCc3ccco3)ncnc2c1,0,0,0,0,0
CC1=CC(C)(C)Nc2ccc(OC(=O)C(Cc3ccccc3)N3C(=O)c4ccccc4C3=O)cc21 (centres undefined),0,0,97,0,0
Cn1c(Oc2ccc(Cl)cc2)c(C=O)c2ccccc21,0,0,0,0,141.0
O=C(O)CCc1nc(-c2ccccc2)no1,0,0,0,0,0
CN1C/C(=C/c2cccnc2)C(=O)/C(=C/c2cccnc2)C1,79.6,0,0,0,0
Cn1nnnc1SCc1ccccc1F,0,0,76.7,0,0
COc1ccc(Oc2c(C=O)c3ccccc3n2C)cc1,0,0,0,0,0
SMILES,TNF necrop inh,STAT1 inh,L929 necroptosis,STAT3 blocker,STAT3 act
O=C(Cc1ccc(Cl)cc1)Nc1ncc([N+](=O)[O-])s1,0,0,0,0,0
COc1cc(/C=C/C(=O)OCC(=O)NC(=O)NC(C)(C)C)ccc1O,0,-,0,-,-
CC(=O)c1ccccc1NS(C)(=O)=O,0,0,0,0,0
Clc1ccc2nc(-c3ccc4c(c3)OCO4)cn2c1,0,65.4,0,82.8,0
CCCCn1c(SCC(=O)N(C)C)nnc1-c1ccncc1,0,0,0,0,0
Cc1[nH]c2ccccc2c1CC(=O)O,0,0,0,0,133
Cc1ccc(C(=O)Nc2ccc(S(=O)(=O)NCc3ccco3)cc2)cc1,0,0,0,0,0
Cc1cc(N2CCOCC2)nc(NCc2ccccc2)n1,0,0,0,0,0
Cc1nonc1C(=O)N/N=C/c1cc2c(cc1Br)OCO2,0,0,0,0,133.1
N#Cc1c(-c2ccccc2)nc2n(c1=O)CCS2,0,0,0,0,0
CCC(C)c1ccc(O)c(NC(=O)c2cncc(Br)c2)c1 (centres undefined),78,0,0,0,0
CN(c1ccccc1)S(=O)(=O)c1ccc(C(=O)Nc2nccs2)cc1,0,0,0,0,0
CCOc1ccc(-c2nc(-c3cccnc3)no2)cc1,0,0,0,0,0
CC(/C=N/NC(=O)CSc1nc(C)cc(C)n1)=C\c1ccccc1,0,0,0,0,0
O=S(=O)(NCCSc1ccccc1)c1ccc(F)cc1,0,0,0,0,0
Cc1ccc(Nc2nc(-c3sc(NC(=O)c4ccco4)nc3C)cs2)cc1,0,0,0,0,135
COc1ccccc1-c1nc(NC(C)=O)n[nH]1,0,0,0,0,159
C#CC[N+](CC)(CC)CC#Cc1ccccc1,0,-,0,-,-
O=C(COC(=O)c1ccc2ncsc2c1)Nc1ncc(Cl)cc1Cl,0,0,0,0,0
CCOC(=O)Cn1nc(C)c(NC(=O)c2ccc(Cl)c([N+](=O)[O-])c2)c1C,0,0,0,0,0
O=S(=O)(Nc1ccccc1)c1ccc2c(c1)CCO2,52,-,0,-,-
COc1ccc(NS(=O)(=O)c2ccc3c(c2)CCO3)cc1,0,-,0,-,-
Cc1nnc(SCC(=O)NC23CC4CC(CC(C4)C2)C3)s1,0,0,0,0,0
Cc1nnc(SCCC(=O)Nc2nc(-c3ccccc3)ns2)s1,0,0,0,0,0
O=C1N/C(=N\N=C\c2ccccn2)SC1Cc1cccc(SC(F)F)c1 (centres undefined),0,0,82,0,0
SMILES,TNF necrop inh,STAT1 inh,L929 necroptosis,STAT3 blocker,STAT3 act
Cn1nc(CC(=O)NCc2ccc(C(F)(F)F)cc2)c2ccccc2c1=O,0,0,0,0,0
O=C(COC(=O)c1cccc(S(=O)(=O)N2CCOCC2)c1)Nc1nc(-c2ccccc2Cl)cs1,0,0,0,0,0
Nc1nonc1-c1nc2ccccc2n1Cc1ccc(F)cc1Cl,0,0,0,0,160.5
Cc1[nH]n(-c2ccc([N+](=O)[O-])cc2)c(=O)c1N=Nc1nc2ccccc2s1,0,0,0,0,163
COc1cccc(/C=N/Nc2ncnc(N)c2[N+](=O)[O-])c1OC,0,59,0,86,0
O=C(OCc1nc2ccccc2s1)c1cccc(S(=O)(=O)N2CCOCC2)c1,0,0,0,0,139.0
CCCC(=O)Nc1ccc(Oc2ccc(NC(=O)CCC)cc2)cc1,0,0,0,0,0
O=C(NC(Nc1nc2ccc([N+](=O)[O-])cc2s1)(C(F)(F)F)C(F)(F)F)c1ccccc1Cl,0,47,0,92,0
COc1ccc(CCNc2nc(=S)[nH]c3cc(OC)c(OC)cc23)cc1OC,0,0,82,0,0
Cc1ccc2[nH]c3c(N4CCCCCC4)ncnc3c2c1,0,36.2,0,67.5,0

# Bioassay records as filed in PubChem.
